Laboratory results from ChEMBL document CHEMBL3102784, “Salicylanilide diethyl phosphates: synthesis, antimicrobial activity and cytotoxicity” (Bioorg Med Chem, 2014).
In brackets after ≈: the same amount, converted by molar mass. Activity calls are given as the source filed them. The rule behind the calls is not given here.

Experiments:
[1] = system: Trichophyton mentagrophytes; experiment: Antifungal activity against Trichophyton mentagrophytes 445 after 120 hrs by broth microdilution method; type: functional; conditions: Trichophyton mentagrophytes, 445, 120 h
Method in brief: (§1)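 Filamentous dermatophyte tested by broth microdilution in RPMI 1640 with glutamine, fluconazole as reference. Value expressed as IC50 relative to growth control. Read at 72 and 120 h.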

Staphylococcus aureus [2] = experiment: Antibacterial activity against Staphylococcus aureus CCM 4516/08 after 24 hrs by broth microdilution method; type: functional; conditions: CCM 4516/08, 24 h
Method in brief: (§2)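 Broth microdilution in Mueller–Hinton broth, compounds dissolved in DMSO, tested over a dilution series from 500 downward. MIC taken as ≥95% growth reduction (IC95) versus drug-free control. Benzylpenicillin comparator. Readings at 24 and 48 h.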

Candida albicans [3] = experiment: Antifungal activity against Candida albicans ATCC 44859 after 24 hrs by broth microdilution method; type: functional; conditions: ATCC 44859, 24 h
Method in brief: (§3)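 Broth microdilution in RPMI 1640 with glutamine, fluconazole as reference. For yeasts, MIC is ≥80% growth reduction (IC80) versus control. For filamentous fungi, the value is expressed as IC50. Readings at 24 and 48 h.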

Mycobacterium kansasii [4] = experiment: Antimycobacterial activity against Mycobacterium kansasii 6509/96 after 7 days; type: functional; conditions: 6509/96, 168 h
Method in brief: (§4)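 Micromethod MIC in Šula's semisynthetic medium at 37 °C. Compounds added in DMSO at 1000 down to 0.032 µmol/L. Isoniazid standard in sterile water at 0.5–250 µmol/L. Inocula: H37Rv 10^3, M. avium 10^5, M. kansasii 10^4. Read at 14 and 21 d, plus 7 d for M. kansasii.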

Mycobacterium kansasii [5] = experiment: Antimycobacterial activity against Mycobacterium kansasii My 235/80 after 14 days; type: functional; conditions: My 235/80, 336 h; method in brief: as §4
Mycobacterium kansasii [6] = experiment: Antimycobacterial activity against Mycobacterium kansasii 6509/96 after 21 days; type: functional; conditions: 6509/96, 504 h; method in brief: as §4
Mycobacterium avium [7] = experiment: Antimycobacterial activity against isoniazid, rifampicin, ethambutol and ofloxacin-resistant Mycobacterium avium My 330/88 after 14 days; type: functional; conditions: My 330/88, 336 h; method in brief: as §4
Aspergillus fumigatus [8] = experiment: Antifungal activity against Aspergillus fumigatus 231 after 24 hrs by broth microdilution method; type: functional; conditions: Aspergillus fumigatus, 231, 24 h; method in brief: as §3
[9] = system: Staphylococcus epidermidis; experiment: Antibacterial activity against Staphylococcus epidermidis H 6966/08 after 24 hrs by broth microdilution method; type: functional; conditions: H 6966/08, 24 h; method in brief: as §2
Escherichia coli = experiment: Antibacterial activity against Escherichia coli CCM 4517 at 500 micromol/L after 24 to 48 hrs by broth microdilution method; type: functional, organism-based; method in brief: as §2
Mycobacterium kansasii [10] = experiment: Antimycobacterial activity against Mycobacterium kansasii My 235/80 after 21 days; type: functional; conditions: My 235/80, 504 h; method in brief: as §4
Trichosporon asahii [11] = experiment: Antifungal activity against Trichosporon asahii 1188 after 48 hrs by broth microdilution method; type: functional; conditions: Trichosporon asahii, 1188, 48 h; method in brief: as §3
[12] = system: Staphylococcus epidermidis; experiment: Antibacterial activity against Staphylococcus epidermidis H 6966/08 after 48 hrs by broth microdilution method; type: functional; conditions: H 6966/08, 48 h; method in brief: as §2
Pseudomonas aeruginosa = experiment: Antibacterial activity against Pseudomonas aeruginosa CCM 1961 at 500 micromol/L after 24 to 48 hrs by broth microdilution method; type: functional, organism-based; method in brief: as §2
Aspergillus fumigatus [13] = experiment: Antifungal activity against Aspergillus fumigatus 231 after 48 hrs by broth microdilution method; type: functional; conditions: Aspergillus fumigatus, 231, 48 h; method in brief: as §3
Pichia kudriavzevii [14] = experiment: Antifungal activity against Candida krusei E28 after 48 hrs by broth microdilution method; type: functional; conditions: E28, 48 h; method in brief: as §3
Nakaseomyces glabratus = experiment: Antifungal activity against Candida glabrata 20/I at 500 micromol/L after 24 to 48 hrs by broth microdilution method; type: functional, organism-based; method in brief: as §3
[15] = system: Trichophyton mentagrophytes; experiment: Antifungal activity against Trichophyton mentagrophytes 445 after 72 hrs by broth microdilution method; type: functional; conditions: Trichophyton mentagrophytes, 445, 72 h; method in brief: as §1
Klebsiella pneumoniae [16] = experiment: Antibacterial activity against Klebsiella pneumoniae D 11750/08 at 500 micromol/L after 24 to 48 hrs by broth microdilution method; type: functional, organism-based; method in brief: as §2
Staphylococcus aureus [17] = experiment: Antibacterial activity against methicillin-resistant Staphylococcus aureus H 5996/08 after 48 hrs by broth microdilution method; type: functional; conditions: H 5996/08, 48 h; method in brief: as §2
Staphylococcus aureus [18] = experiment: Antibacterial activity against methicillin-resistant Staphylococcus aureus H 5996/08 after 24 hrs by broth microdilution method; type: functional; conditions: H 5996/08, 24 h; method in brief: as §2
Candida tropicalis = experiment: Antifungal activity against Candida tropicalis 156 at 500 micromol/L after 24 to 48 hrs by broth microdilution method; type: functional, organism-based; method in brief: as §3
Candida albicans [19] = experiment: Antifungal activity against Candida albicans ATCC 44859 after 48 hrs by broth microdilution method; type: functional; conditions: ATCC 44859, 48 h; method in brief: as §3
Mycobacterium kansasii [20] = experiment: Antimycobacterial activity against Mycobacterium kansasii 6509/96 after 14 days; type: functional; conditions: 6509/96, 336 h; method in brief: as §4
Enterococcus sp. = experiment: Antibacterial activity against Enterococcus sp. J 14365/08 at 500 micromol/L after 24 to 48 hrs by broth microdilution method; type: functional, organism-based; method in brief: as §2
Trichosporon asahii [21] = experiment: Antifungal activity against Trichosporon asahii 1188 after 24 hrs by broth microdilution method; type: functional; conditions: Trichosporon asahii, 1188, 24 h; method in brief: as §3
Mycobacterium avium [22] = experiment: Antimycobacterial activity against isoniazid, rifampicin, ethambutol and ofloxacin-resistant Mycobacterium avium My 330/88 after 21 days; type: functional; conditions: My 330/88, 504 h; method in brief: as §4
Lichtheimia corymbifera [23] = experiment: Antifungal activity against Absidia corymbifera 272 after 48 hrs by broth microdilution method; type: functional; conditions: Lichtheimia corymbifera, 272, 48 h; method in brief: as §3
Mycobacterium kansasii [24] = experiment: Antimycobacterial activity against Mycobacterium kansasii My 235/80 after 7 days; type: functional; conditions: My 235/80, 168 h; method in brief: as §4
HepG2 = experiment: Cytotoxicity against human HepG2 cells after 24 hrs by CellTiter assay; type: cell-based; conditions: HepG2, 24 h
Method in brief: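 HepG2 cells (passage 27–33) in MEM with 10% FBS, L-glutamine and NEAA, seeded at 1×10^4 per well. Treated next day with compounds at 0.1–100 µM (or 0.1–25 µmol/L), triplicates, <1% DMSO, for 24 h at 37 °C, 5% CO2. MTS reagent added for 2 h, absorbance read at 490 nm. IC50 taken against untreated (100%) and 10% DMSO (0%) controls.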

Staphylococcus aureus [25] = experiment: Antibacterial activity against Staphylococcus aureus CCM 4516/08 after 48 hrs by broth microdilution method; type: functional; conditions: CCM 4516/08, 48 h; method in brief: as §2
[26] = system: Mycobacterium tuberculosis; experiment: Antimycobacterial activity against Mycobacterium tuberculosis H37Rv My 331/88 after 14 days; type: functional; conditions: H37Rv My 331/88, 336 h; method in brief: as §4
Klebsiella pneumoniae [27] = experiment: Antibacterial activity against ESBL-positive Klebsiella pneumoniae J 14368/08 at 500 micromol/L after 24 to 48 hrs by broth microdilution method; type: functional, organism-based; method in brief: as §2
[28] = system: Mycobacterium tuberculosis; experiment: Antimycobacterial activity against Mycobacterium tuberculosis H37Rv My 331/88 after 21 days; type: functional; conditions: H37Rv My 331/88, 504 h; method in brief: as §4
Pichia kudriavzevii [29] = experiment: Antifungal activity against Candida krusei E28 after 24 hrs by broth microdilution method; type: functional; conditions: E28, 24 h; method in brief: as §3
Lichtheimia corymbifera [30] = experiment: Antifungal activity against Absidia corymbifera 272 after 24 hrs by broth microdilution method; type: functional; conditions: Lichtheimia corymbifera, 272, 24 h; method in brief: as §3

Structure (SMILES) | MIC50 [1] | MIC95 (Staphylococcus aureus [2]) | MIC80 (Candida albicans [3]) | MIC (Mycobacterium kansasii [4]) | MIC (Mycobacterium kansasii [5]) | MIC (Mycobacterium kansasii [6]) | MIC (Mycobacterium avium [7]) | MIC50 (Aspergillus fumigatus [8]) | MIC95 [9] | Activity (Escherichia coli) | MIC (Mycobacterium kansasii [10]) | MIC80 (Trichosporon asahii [11]) | MIC95 [12] | Activity (Pseudomonas aeruginosa) | MIC50 (Aspergillus fumigatus [13]) | MIC80 (Pichia kudriavzevii [14]) | Activity (Nakaseomyces glabratus) | MIC50 [15] | Activity (Klebsiella pneumoniae [16]) | MIC95 (Staphylococcus aureus [17]) | other results
CCOP(=O)(OCC)Oc1ccc(Cl)cc1C(=O)Nc1cccc(Cl)c1 | > 500 µM | 500 µM (≈ 209 µg/mL) | > 500 µM | 8 µM (≈ 3.35 µg/mL) | 8 µM (≈ 3.35 µg/mL) | 16 µM (≈ 6.69 µg/mL) | 16 µM (≈ 6.69 µg/mL) | > 500 µM | 125 µM (≈ 52.3 µg/mL) | inactive | 8 µM (≈ 3.35 µg/mL) | > 500 µM | 125 µM (≈ 52.3 µg/mL) | inactive | > 500 µM | > 500 µM | inactive | > 500 µM | inactive | 500 µM (≈ 209 µg/mL) | MIC95 (Staphylococcus aureus [18]): 500 µM (≈ 209 µg/mL); Activity (Candida tropicalis): inactive; MIC80 (Candida albicans [19]): > 500 µM; MIC (Mycobacterium kansasii [20]): 16 µM (≈ 6.69 µg/mL); Activity (Enterococcus sp.): inactive; MIC80 (Trichosporon asahii [21]): > 500 µM; MIC (Mycobacterium avium [22]): 16 µM (≈ 6.69 µg/mL); MIC50 (Lichtheimia corymbifera [23]): > 500 µM; MIC (Mycobacterium kansasii [24]): 8 µM (≈ 3.35 µg/mL); IC50 (HepG2): 2680 nM; MIC95 (Staphylococcus aureus [25]): 500 µM (≈ 209 µg/mL); MIC [26]: 4 µM (≈ 1.67 µg/mL); Activity (Klebsiella pneumoniae [27]): inactive; MIC [28]: 4 µM (≈ 1.67 µg/mL); MIC80 (Pichia kudriavzevii [29]): > 500 µM; MIC50 (Lichtheimia corymbifera [30]): > 500 µM
CCOP(=O)(OCC)Oc1cc(Cl)ccc1C(=O)Nc1ccc(C(F)(F)F)cc1 | 250 µM (≈ 113 µg/mL) | 31.2 µM (≈ 14.1 µg/mL) | > 500 µM | 1 µM (≈ 0.452 µg/mL) | 1 µM (≈ 0.452 µg/mL) | 2 µM (≈ 0.904 µg/mL) | 4 µM (≈ 1.81 µg/mL) | > 500 µM | 31.2 µM (≈ 14.1 µg/mL) | inactive | 1 µM (≈ 0.452 µg/mL) | > 500 µM | 31.2 µM (≈ 14.1 µg/mL) | inactive | > 500 µM | > 500 µM | inactive | 250 µM (≈ 113 µg/mL) | inactive | 62.5 µM (≈ 28.2 µg/mL) | MIC95 (Staphylococcus aureus [18]): 62.5 µM (≈ 28.2 µg/mL); Activity (Candida tropicalis): inactive; MIC80 (Candida albicans [19]): > 500 µM; MIC (Mycobacterium kansasii [20]): 2 µM (≈ 0.904 µg/mL); Activity (Enterococcus sp.): inactive; MIC80 (Trichosporon asahii [21]): > 500 µM; MIC (Mycobacterium avium [22]): 4 µM (≈ 1.81 µg/mL); MIC50 (Lichtheimia corymbifera [23]): > 500 µM; MIC (Mycobacterium kansasii [24]): 0.5 µM (≈ 0.226 µg/mL); IC50 (HepG2): 2510 nM; MIC95 (Staphylococcus aureus [25]): 31.2 µM (≈ 14.1 µg/mL); MIC [26]: 1 µM (≈ 0.452 µg/mL); Activity (Klebsiella pneumoniae [27]): inactive; MIC [28]: 1 µM (≈ 0.452 µg/mL); MIC80 (Pichia kudriavzevii [29]): > 500 µM; MIC50 (Lichtheimia corymbifera [30]): > 500 µM
CCOP(=O)(OCC)Oc1ccc(Cl)cc1C(=O)Nc1ccc(F)cc1 | > 500 µM | 250 µM (≈ 100 µg/mL) | > 500 µM | 16 µM (≈ 6.43 µg/mL) | 32 µM (≈ 12.9 µg/mL) | 32 µM (≈ 12.9 µg/mL) | 62.5 µM (≈ 25.1 µg/mL) | > 500 µM | > 500 µM | inactive | 32 µM (≈ 12.9 µg/mL) | > 500 µM | > 500 µM | inactive | > 500 µM | > 500 µM | inactive | > 500 µM | inactive | > 500 µM | MIC95 (Staphylococcus aureus [18]): > 500 µM; Activity (Candida tropicalis): inactive; MIC80 (Candida albicans [19]): > 500 µM; MIC (Mycobacterium kansasii [20]): 32 µM (≈ 12.9 µg/mL); Activity (Enterococcus sp.): inactive; MIC80 (Trichosporon asahii [21]): > 500 µM; MIC (Mycobacterium avium [22]): 62.5 µM (≈ 25.1 µg/mL); MIC50 (Lichtheimia corymbifera [23]): > 500 µM; MIC (Mycobacterium kansasii [24]): 32 µM (≈ 12.9 µg/mL); IC50 (HepG2): 31400 nM; MIC95 (Staphylococcus aureus [25]): 500 µM (≈ 201 µg/mL); MIC [26]: 8 µM (≈ 3.21 µg/mL); Activity (Klebsiella pneumoniae [27]): inactive; MIC [28]: 16 µM (≈ 6.43 µg/mL); MIC80 (Pichia kudriavzevii [29]): > 500 µM; MIC50 (Lichtheimia corymbifera [30]): > 500 µM
